Source: PubChem
CHT PAM – allosteric activators of human choline transporter CHT | Q9GZV3 | CHT-expressing cells, membrane potential dye, choline EC20; active compounds read high; LV-AA mutant CHT in HEK293 cells | B-score at 10 µM | 310,000 compounds, 0.49% hits | AID 488977;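 active = initial fluorescence not abnormally high and integrated response B-score, plate-corrected, over 3 SD above library mean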
Rad51 HR inh – blocks human Rad51 in homologous recombination; Q06609; hRad51 DNA strand exchange, fluorescence dequenching; inhibition, % at 10 µM; 200,000 compounds, 0.085% hits; AID 1385;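 active = inhibition above 40% at the single screening dose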;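 also: 0% = DMSO control wells and 100% = blanks with heterologous ssDNA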
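System: human Rad51 nucleoprotein filaments preassembled on unlabelled ssDNA. Reagent: labelled 47-mer dsDNA for strand exchange. Schedule: 30-min compound preincubation and 15-min exchange, both room temperature. Measured by: FRET fluorescence dequenching, excitation 485 nm, emission 520 nm. Read-out: Fluorescence-based percent inhibition, control- and blank-normalised. Benchmarks: plate controls and plate blanks.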
KCC2 mod – KCC2 (human) Cl- transport modulation; 190,000 compounds, 2.2% hits; KCC2 cells, thallium flux FluoZin-2 fluorescence; B-score of Tl+ flux slope (higher = more flux/activation; lower = inhibition) at 10 µM;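 active = thallium flux slope and its plate-corrected score both differing from the plate sample mean at a set confidence after two filtering rounds, in either direction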;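 also: slope of fluorescence scaled to starting intensity during 10 to 20 s after thallium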
CHT inh – human CHT choline transport inhibition; CHT-expressing cells, membrane potential dye, choline response; active compounds read low; 310,000 compounds, 0.86% hits; Q9GZV3; AID 488975; B-score at 10 µM;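 active = B-score over 3 SD under the library average, and starting fluorescence ratio not unusually high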;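 also: choline stimulus applied at its EC90 after an EC20 pre-addition; B-score computed on integrated fluorescence ratio after choline addition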
CHT act confirm – human CHT activation, confirmatory screen | 2,500 compounds, 91% hits | shares compounds with CHT PAM | activation, % at 10 µM | CHT-expressing cells, membrane potential dye fluorescence (FDSS); % of choline EC20–EC90 response window; HEK293 expressing CHT LV-AA mutant; choline added at its EC20;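 active = primary screen active, with duplicate mean activation above negative control mean plus 3 SD, cut at about 11% in these data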
HEK293 MP dye – activity in parental HEK293 cells lacking CHT | shares compounds with CHT PAM | membrane potential dye fluorescence (FDSS); measured after EC20 choline addition | ratio readout change at 10 µM, hits read low | 2,500 compounds, 62% hits | AID 623908;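 active = duplicate-averaged ratio beyond 3 SD from buffer wells, up or down, though filed actives are nearly all decreases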
Active calls of the source: *; i = inactive; . = no result given. An excerpt weighted towards active compounds, which were near 2.6% of everything screened.

SMILES	CHT PAM	Rad51 HR inh	KCC2 mod	CHT inh	CHT act confirm	HEK293 MP dye
CC1CN(C(=O)CCC(=O)NCCCN2C(C)CCCC2C)c2ccccc2O1 (stereo unspecified)	i	.	.	i	.	.
CC(=O)NC1(c2ccccc2)CCN(CC(=O)N2CCC(C)CC2)CC1	i	-2.0	-0.0672	i	.	.
O=C(/C=C/c1cccc([N+](=O)[O-])c1)Nc1cccc(NC(=O)c2ccco2)c1	i	-6.6	0.579	i	.	.
CCC1=[N+](C)c2cccc3cccc(c23)N1C	9.61*	21.7	0.254	i	71.3*	-86.3*
COc1ccc(Cl)cc1NC(=O)C(C)N1CCN(c2ccccn2)CC1 (stereo unspecified)	i	.	.	i	.	.
Fc1ccc(-c2cn(-c3ccccc3)c3[n+]2CCS3)cc1	i	.	-0.042	i	51.5*	-41.8*
Cc1ccc(-c2csc(/C(C#N)=C(\O)CCl)n2)cc1	.	-1.0	-2.89	.	.	.
Cc1ccc(C2N(c3cccc(Cl)c3)C(=O)N3CCCN23)cc1 (stereo unspecified)	i	11.2	-1.38	i	.	.
CC(=O)c1ccc(NC(=O)/C(=C\c2ccc(F)cc2)NC(=O)c2ccco2)cc1	i	.	.	i	.	.
CCc1ccc(CN(C)C(=O)CCc2nc3ccccc3n(-c3ccc(OC)cc3)c2=O)cc1	i	.	-0.407	i	25.7*	i
Cc1cc(OCC(=O)NCCN2CCOCC2)c2c(C)c(C)c(=O)oc2c1	i	.	.	i	56.4*	-54.3*
COC(CNC(=O)C1CCC(CNS(=O)(=O)c2c(C)cc(C)cc2C)CC1)OC (stereo unspecified)	i	.	.	i	.	.
CSc1nnc2c(n1)OC(C)=Nc1ccccc1-2	i	3.6	-0.312	i	40.7*	-40.6*
CCOC(=O)c1cnc2c(cnn2C)c1NCCCn1ccnc1	7.19*	5.8	-0.554	i	44.0*	-80.7*
CN1CCc2c(sc3nc(SCC(N)=O)n(-c4ccc(Cl)cc4)c(=O)c23)C1	6.85*	.	.	i	46.4*	-34.4*
CC(=O)c1c(C)nc2sc3c(=N)n(N)cnc3c2c1-c1ccc(Cl)cc1	6.7*	-50.8	0.548	i	49.8*	-39.8*
Cn1c(=O)c2c(nc(SCCN3CCCCC3)n2C)n(C)c1=O	i	10.7	-0.00896	i	55.6*	-72.4*
CCc1ccc(C(O)(CNCc2ccccc2)c2ccccc2)cc1 (stereo unspecified)	i	.	.	i	24.5*	i
O=C(NC1CCCCC1)C(c1ccc2ncccc2c1)N(Cc1ccc(F)cc1)C(=O)c1cccs1 (stereo unspecified)	i	3.0	.	i	30.6*	i
O=c1[nH]c(COc2ccc(Cl)cc2Br)nc2ccccc12	i	.	.	i	.	.
CCOc1ccccc1NC(=O)CSc1nc2ccccc2nc1N1CCOCC1	i	.	.	i	.	.
Cc1cc(=O)c2cc(Cl)ccc2[nH]1	i	.	-0.512	i	.	.
CC(CCc1ccco1)N(C)S(=O)(=O)c1csc(C(N)=O)c1 (stereo unspecified)	i	.	.	i	.	.
CCOc1cc(/C=C/c2cccc[n+]2C)ccc1O	6.92*	.	.	i	48.4*	-31.4*
CCOc1ccc(N2CC(NC(=O)c3ccc4ccccc4c3)CC2=O)cc1 (stereo unspecified)	i	.	.	i	.	.
SMILES	CHT PAM	Rad51 HR inh	KCC2 mod	CHT inh	CHT act confirm	HEK293 MP dye
COc1ccc(NC(=O)C(=O)NCCCO)cc1Cl	i	24.3	0.314	i	.	.
CC(C)[C@H](CO)N(Cc1cccc(F)c1)c1nc(Nc2cccc(Cl)c2)c2ncn(C(C)C)c2n1	i	-4.5	0.247	i	.	.
COc1ccc(CCNC(=O)CCCn2nc(C)c([N+](=O)[O-])c2C)cc1OC	i	7.6	-0.581	i	.	.
Cc1ccc2cccc(OCc3nnc(SCC(=O)O)n3C)c2n1	i	18.0	0.168	i	50.7*	-53.2*
CCCc1cc(=O)oc2c3c(cc(OCC(=O)NCC4CCC(C(=O)O)CC4)c12)OC(C)(C)CC3 (stereo unspecified)	i	.	.	i	6.7	i
O=[N+]([O-])c1ccc(N/N=C/C=C/c2ccco2)cc1	8.1*	.	.	i	12.3*	i
Cc1ccc(N=C(NOCc2ccc(Cl)cc2Cl)c2nonc2N)c(C)c1	8.79*	5.1	0.106	i	28.3*	i
Cn1c(-c2cccs2)[n+](C)c2ccccc21	9.79*	3.3	-0.438	i	61.8*	-56*
Cn1c(=O)c2c(nc(N3CCOCC3)n2CCCNC2=NCCC2)n(C)c1=O	8.82*	4.0	0.03	i	54.4*	-55.7*
COCCNc1cc(C)nc2c3c(C)cc(C)nc3nn12	i	-0.9	.	i	55.2*	-64.5*
Clc1ncc(CN2CCN(c3ccccc3)CC2)s1	i	-5.4	0.721	i	.	.
COc1ccc(NC(=O)C2CCCN(S(=O)(=O)c3cccc4nonc34)C2)cc1OC (stereo unspecified)	i	-12.0	-0.406	i	.	.
CC(=O)Nc1ccc(NC(=O)CSc2nnc(-c3ccco3)n2Cc2ccco2)cc1	i	10.3	0.187	i	.	.
CC(C)CCOC(=O)/C(=C/c1ccco1)NC(=O)/C=C/c1ccccc1	8.44*	-3.2	-1.21	i	16.2*	i
Cc1c(CCOC(=O)c2ccc([N+](=O)[O-])cc2)sc[n+]1CC(=O)c1ccccc1	7.06*	33.5	-0.391	i	58.1*	-52.1*
Cc1ccc(CNC(=O)C2CCN(S(=O)(=O)N3CCCC3)CC2)cc1	i	.	.	i	.	.
COc1ccccc1N=C1NC(=O)/C(=C/c2ccc(N(C)C)cc2)S1	i	.	.	i	.	.
CN(C)c1cc(NC(=O)CNC(C)(C)C)c2ccccc2n1	i	16.1	-0.99	i	26.4*	-54.9*
O=C(CCCc1nc2ccccc2s1)NCc1ccccc1	i	.	-2.39	i	.	.
O=C(Nc1nnc(-c2ccccn2)o1)c1cccc(Br)c1	i	-0.5	2.01	i	.	.
COc1cccc(C(=O)NCC(=O)NCc2cc(=O)n(C)c(=O)n2C)c1	i	.	.	i	.	.
CN1CCCC1CCNc1ccc2c(=O)c3ccccc3oc2c1 (stereo unspecified)	6.44*	.	.	i	53.1*	-21.9*
O=C1CCCCCCCCCC/C(=N\O)CCCO1	i	.	.	i	14.2*	i
C/C(=N\Nc1ccccn1)c1ccc(C#N)cc1	i	-7.5	-0.0424	i	29.8*	-55.9*
COc1ccc(CSc2ccc(-c3nc4ccccn4c3NCc3ccccc3)cc2OC)cc1	8.93*	.	.	i	30.8*	i
SMILES	CHT PAM	Rad51 HR inh	KCC2 mod	CHT inh	CHT act confirm	HEK293 MP dye
CN1CCCCc2c1nc1ccccc1c2N (tested in a mixture with another compound)	8.57*	2.0	-0.23	i	22.7*	-48.5*
O=C1c2cc([N+](=O)[O-])ccc2-c2ncccc21	6.97*	17.0	0.069	i	62.8*	-40.8*
COc1ccc(C(=O)Nc2ccncc2)c(OC)c1	6.59*	-2.3	-0.111	i	21.5*	-55.9*
CCC(=O)N/C(=N/c1nc(C)cc(C)n1)Nc1ccccc1	i	9.1	-1.43	i	.	.
Oc1ccc(C2=NN(c3ccccc3)C(c3ccc(F)cc3)C2)cc1 (stereo unspecified)	i	.	.	i	.	.
CCC1(c2ccc(F)cc2)NC(=O)NC1=O (stereo unspecified)	i	.	.	i	.	.
